From PubChem
Hits are enriched below; roughly 0.74% of the tested compounds scored in any of these assays.
RGS4-Gao reg: modulators of RGS4 binding to Galphao, primary screen, biochemical, multiplexed bead flow cytometry; binding response (% of control), % at 10 µM; 220,000 compounds, 0.33% hits; actives lie on both sides; Guanine nucleotide-binding protein G(o) subunit alpha (Homo sapiens), P09471; in the data active means binding response below about 49% or above about 150%; inactive means in between;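 further: fluorescent Galphao activated with aluminum fluoride binding bead-coupled RGS4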
Target sequence (P09471 whole entry, looked up): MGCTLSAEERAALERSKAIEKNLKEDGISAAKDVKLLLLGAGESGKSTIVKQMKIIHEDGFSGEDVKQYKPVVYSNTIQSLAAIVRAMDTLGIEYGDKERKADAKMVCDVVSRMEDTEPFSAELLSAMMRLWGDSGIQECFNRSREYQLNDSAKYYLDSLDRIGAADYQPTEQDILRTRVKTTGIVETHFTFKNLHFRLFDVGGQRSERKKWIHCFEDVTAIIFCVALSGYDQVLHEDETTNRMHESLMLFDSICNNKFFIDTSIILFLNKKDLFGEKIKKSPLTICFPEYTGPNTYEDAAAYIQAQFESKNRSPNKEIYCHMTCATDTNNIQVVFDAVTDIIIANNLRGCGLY
Calb biofilm kill: clotrimazole potentiators killing C. albicans biofilm, primary screen, 4-compound mixtures; C. albicans biofilm persisters + clotrimazole, fluorescence viability; primary screen in compound mixtures of four per well; inhibition, % at 7.6 µM; 120,000 compounds, 0.02% hits; AID 1242, 2008;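 active means inhibition above 30.3% in the primary screen of four-compound pools, then above 30% when the compound was retested; inconclusive means passed the primary limit but could not be retested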;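 further: compounds exposed to preformed 24 h biofilms for 48 h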
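Incubation: 24 h biofilm formation, then 48 h compound exposure, 37 °C | Material: C. albicans biofilms | Buffer or medium: RPMI/MOPS medium, pH 7.0 | Measured by: 2-h Alamar Blue fluorescence, 535/590 nm excitation/emission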
RGS7-Gao: RGS7-Galphao binding modulators, primary screen, biochemical, multiplexed bead flow cytometry; Guanine nucleotide-binding protein G(o) subunit alpha (Homo sapiens), P09471; actives lie on both sides; binding response (% of control), % at 10 µM; 220,000 compounds, 0.35% hits; in the data active means binding response below about 49% or above about 150%; inconclusive means no clear call, values can overlap the other calls; inactive means in between;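 further: fluorescent Galphao held in activated GDP-AlF4 state binding bead-coupled RGS7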
RGS16-Gao: modulators of RGS16 binding to Galphao, primary screen, biochemical, human proteins, multiplexed bead flow cytometry | Regulator of G-protein signaling 16 (Homo sapiens) + Guanine nucleotide-binding protein … | bead-based flow cytometry RGS16-Galphao binding, fluorescence; actives lie on both sides | binding response (% of control), % at 10 µM | 220,000 compounds, 0.38% hits;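 further: Galphao activated by GDP with aluminum fluoride before binding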
RGS8-Gao: RGS8-Galphao binding modulators, primary screen, biochemical, multiplexed bead flow cytometry. response (percent of control binding), % at 10 µM. AID 1423, 2008. 220,000 compounds, 0.34% hits. actives lie on both sides; in the data active means response below about 60% or above about 140%; inactive means in between;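 further: Galphao activated as the GDP aluminium fluoride complex binding bead-coupled RGS8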
RGS4-Gao HTS: modulators of RGS–Galpha-o binding, primary screen, biochemical, multiplexed beads, flow cytometry, RGS4/7/8/16/19. shares compounds with RGS16-Gao. multiplexed bead flow cytometry. RGS4–Galpha-o binding response, % at 10 µM. 1,600 compounds, 99% hits. AID 1504, 2009;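 further: fluorescently labeled Galpha-o bound to GDP with aluminium fluoride binding biotinylated RGS beads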
Avidin counter: disruption of biotin probe capture by avidin, counter-screen for RGS protein interaction modulators, biochemical, flow cytometry, bead-based; streptavidin beads, fluorescein-biotin binding; AID 1783, 2009; inhibition, % at 10 µM; 1,700 tested, under 10 active; shares compounds with RGS16-Gao;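 active means inhibition above 50%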;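 further: median green fluorescence of gated singlet beads compared with DMSO control wells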
RGS8-Gao confirm: RGS8-Galphao binding modulators, confirmation, biochemical, multiplexed bead flow cytometry, single concentration. binding response (% of control), % at 10 µM. AID 1836, 2009. bead-based flow cytometry RGS8-Galphao binding, fluorescence; actives lie on both sides. 1,700 compounds, 3% hits. shares compounds with RGS16-Gao; in the data active means binding response below about 72% or above about 130%; inactive means in between;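 further: Galphao activated as GDP AlF4 complex before binding bead RGS8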
RGS7-Gao single: RGS7-Galphao binding modulators, confirmation, biochemical, multiplexed bead flow cytometry, single concentration; shares compounds with RGS16-Gao; AID 1837, 2009; 1,700 compounds, 7.8% hits; response (percent of control binding), % at 10 µM; bead-based flow cytometry RGS7-Galphao binding; actives lie on both sides; in the data active means response below about 75% or above about 130%; inactive means in between;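 further: fluorescent Galphao activated with GDP and aluminum fluoride binding bead-coupled RGS7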
RGS16-Gao conf: modulators of RGS16-Galphao protein binding, confirmation, biochemical, single concentration, multiplexed bead flow cytometry; shares compounds with RGS16-Gao; bead-based flow cytometry; actives lie on both sides; response (% of control binding), % at 10 µM; 1,700 compounds, 4% hits; AID 1838, 2009; in the data active means response below about 74% or above about 130%; inactive means in between;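 further: Galphao activated as the GDP aluminium fluoride complex binding bead-coupled RGS16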
RGS4-Gao single: modulators of RGS4-Galphao protein binding, confirmation, biochemical, single concentration, multiplexed bead flow cytometry | shares compounds with RGS16-Gao | actives lie on both sides | binding response (% of control), % at 10 µM | 1,700 compounds, 4% hits | AID 1840, 2009; in the data active means binding response below about 74% or above about 130%; inactive means in between
RGS19-Gao conf: regulators of RGS19-Galphao binding, confirmation, biochemical, single point, multiplexed bead flow cytometry | shares compounds with RGS16-Gao | bead-based flow cytometry RGS19-Galphao binding; actives lie on both sides | response (percent of control binding), % at 10 µM | 1,700 compounds, 5% hits; in the data active means response below about 50% or above about 160%; inactive means in between
Target sequence (P09471 whole entry, looked up): as above
Target sequence (P49795 whole entry, looked up): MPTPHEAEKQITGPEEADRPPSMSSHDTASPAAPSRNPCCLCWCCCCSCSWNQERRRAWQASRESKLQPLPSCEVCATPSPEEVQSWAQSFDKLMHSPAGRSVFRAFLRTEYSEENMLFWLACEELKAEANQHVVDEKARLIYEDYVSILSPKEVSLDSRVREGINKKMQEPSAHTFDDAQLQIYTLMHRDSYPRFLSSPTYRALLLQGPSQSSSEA
Each line names hits and unclear results; the compound was inactive in the other large screens (follow-up assays come after a bar, where shown); [ ] = remark or other dose. Unless noted, how the calls were made is not given here.

CC1CCCC(C)N1C(=O)c1cccc2c1-c1ccccc1/C2=N/O (stereo not drawn)	RGS7-Gao 166[activator] | RGS4-Gao HTS 110 | Avidin counter inactive | RGS8-Gao confirm inactive | RGS7-Gao single inactive | RGS16-Gao conf inactive | RGS4-Gao single inactive | RGS19-Gao conf inactive
Cc1c(-c2n[nH]c(=S)n2-c2ccc(C(F)(F)F)cc2)nnn1-c1ccccc1	none
CC[n+]1c(/C=C/C=C/N(C(C)=O)c2ccccc2)sc2cc(OC)ccc21	RGS7-Gao 155[activator] | RGS4-Gao HTS 135
Cc1cccc(N2CCN(C(=S)Nc3ccc4nc5n(c(=O)c4c3)CCCCC5)CC2)c1C	none
CCSc1nnc(Nc2ccccc2)s1	RGS4-Gao reg 15, RGS7-Gao 25, RGS16-Gao 21, RGS8-Gao 42 (no result: Calb biofilm kill) | Avidin counter inactive | RGS8-Gao confirm inactive | RGS7-Gao single inactive | RGS16-Gao conf inactive | RGS4-Gao single inactive | RGS19-Gao conf inactive
Cc1ccc(NC(=S)N(Cc2ccccc2)C(C)C)cc1	RGS4-Gao reg 27, RGS7-Gao inconclusive | Avidin counter inactive | RGS8-Gao confirm inactive | RGS7-Gao single inactive | RGS16-Gao conf inactive | RGS4-Gao single inactive | RGS19-Gao conf inactive
O=C(CSc1nccc(=O)[nH]1)NCc1ccco1	RGS7-Gao inconclusive
CN(C)S(=O)(=O)c1cccc(NC(=S)NN=C(Cc2ccccc2)Cc2ccccc2)c1	RGS8-Gao 54 | RGS4-Gao HTS 91 | Avidin counter inactive | RGS8-Gao confirm inactive | RGS7-Gao single inactive | RGS16-Gao conf inactive | RGS4-Gao single inactive | RGS19-Gao conf inactive
O=C(NC(=S)Nc1nc2ccc(F)cc2s1)c1ccco1	none
Cc1ccc(OCc2cnc(Cl)s2)c(C)c1	none
Cc1noc(C)c1S(=O)(=O)NC1CCN(Cc2ccccc2)CC1	RGS16-Gao 183[activator] (no result: Calb biofilm kill) | RGS4-Gao HTS 108
O=C(Cn1cccc1C(=O)c1ccccc1)NCc1ccc(Cl)cc1	none
CC(C)(C)c1ccccc1NC(=O)NC1CCN(Cc2c(F)cccc2Cl)CC1	RGS7-Gao inconclusive
O=C(c1cnccn1)N(Cc1ccco1)C1(C(=O)NC2CCCC2)CCCCC1	none (no result: Calb biofilm kill)
Cc1cc(C)c(C(=O)OCCNC(=O)c2cccnc2)cc1C	RGS7-Gao 184[activator] (no result: Calb biofilm kill) | RGS4-Gao HTS 122 | Avidin counter inactive | RGS8-Gao confirm inactive | RGS7-Gao single inactive | RGS16-Gao conf inactive | RGS4-Gao single inactive | RGS19-Gao conf inactive
COC(=O)c1ccccc1NC(=O)CN1C(=O)CSC1=O	none (no result: RGS4-Gao reg, Calb biofilm kill, RGS7-Gao, RGS16-Gao, RGS8-Gao) | Avidin counter inactive | RGS8-Gao confirm inactive | RGS7-Gao single inactive | RGS16-Gao conf inactive | RGS4-Gao single inactive | RGS19-Gao conf inactive
O=c1c2cn[nH]c2nc(SCc2c(F)cccc2F)n1-c1ccc(Cl)cc1	none
CCOC(=O)C1C(c2ccc(O)c(O)c2)NC(=S)NC1(O)C(F)(F)F (stereo not drawn)	RGS4-Gao reg 17.5, RGS7-Gao 34.5 | Avidin counter inactive | RGS8-Gao confirm inactive | RGS7-Gao single inactive | RGS16-Gao conf inactive | RGS4-Gao single inactive | RGS19-Gao conf inactive
CCN1CCN(Cc2cc(=O)oc3ccc(Cl)cc23)CC1	RGS8-Gao 144[activator] (no result: Calb biofilm kill) | RGS4-Gao HTS 108 | Avidin counter inactive | RGS8-Gao confirm inactive | RGS7-Gao single inactive | RGS16-Gao conf inactive | RGS4-Gao single inactive | RGS19-Gao conf inactive
COc1ccc2c(c1OC)C(=O)OC2Nc1ncc(Br)cc1Br (stereo not drawn)	RGS16-Gao 188[activator] (no result: Calb biofilm kill) | RGS4-Gao HTS 124 | Avidin counter inactive | RGS8-Gao confirm inactive | RGS7-Gao single inactive | RGS16-Gao conf inactive | RGS4-Gao single inactive | RGS19-Gao conf inactive
O=C(NCc1cccc(F)c1)C1CCN(C(=O)c2sccc2-n2cccc2)CC1	none
CCC(=O)N(CCC1(c2ccccc2OC)CCOC(C(C)C)C1)Cc1ccco1 (stereo not drawn)	RGS7-Gao inconclusive
Nc1c(C(=O)NCC2CCCO2)sc2nc3c(c(-c4ccco4)c12)CC/C3=C\c1ccco1 (stereo not drawn)	RGS7-Gao 44 | RGS4-Gao HTS 73 | Avidin counter inactive | RGS8-Gao confirm 70 | RGS7-Gao single 52 | RGS16-Gao conf 70 | RGS4-Gao single inactive | RGS19-Gao conf 24
Nc1c(Cl)ncnc1NCCc1ccc(O)cc1	RGS7-Gao inconclusive
NC(N)=NC(N)=Nc1ccc(SC(F)(F)F)cc1	RGS16-Gao 16 | RGS4-Gao HTS 101 | Avidin counter inactive | RGS8-Gao confirm inactive | RGS7-Gao single inactive | RGS16-Gao conf inactive | RGS4-Gao single inactive | RGS19-Gao conf inactive
COc1ccc2c(c1OC)C(=O)OC2Nc1ccc(S(=O)(=O)N=C(N)N)cc1 (stereo not drawn)	RGS7-Gao inconclusive
